Assay results gathered from unrelated publications.
Compare with care: the assays were run in different laboratories.
Cell line: Vero
Effect on: cell growth or viability

Compound | test | setting | CC50
CC(=O)C1=C(C)N2NC(c3ccccc3O)N(C(Cc3c[nH]c4ccccc34)C(=O)O)C2=NC1c1ccc(Cl)cc1 (stereo not drawn) | MTT | 72 h | 250 µg/mL
C[C@H]1COc2c(N3CCN(C)CC3)c(F)cc3c(=O)c(C(=O)O)cn1c23 | MTT | 72 h | > 100 µg/mL
Cc1cn([C@H]2C[C@H](N=[N+]=[N-])[C@@H](CO)O2)c(=O)[nH]c1=O |  |  | 51 µM
Clc1ccc(NCc2ccc(Oc3ccccn3)cc2)cc1 | MTT | 72 h | > 300 µM
C[C@@H]1[C@H](O)[C@@H](C)/C=C/C=C/C=C/C=C/C=C/C=C/C=C/[C@H](O[C@@H]2O[C@H](C)[C@@H](O)[C@H](N)[C@@H]2O)C[C@@H]2O[C@](O)(C[C@@H](O)C[C@@H](O)[C@H](O)CC[C@@H](O)C[C@@H](O)CC(=O)O[C@H]1C)C[C@H](O)[C@H]2C(=O)O |  |  | 7.7 µM
O=C(Nc1ccc(Br)cc1)c1cc(Cl)ccc1O | MTT | 72 h | 10 µg/mL
CC1(c2ccccc2O)Nn2c(nc(-c3ccc(Cl)cc3)c(C#N)c2=O)N1C(Cc1c[nH]c2ccccc12)C(=O)O (stereo not drawn) | MTT | 72 h | 500 µg/mL
O=C(Nc1ccc(F)c(Cl)c1)c1cc(Cl)ccc1O | MTT | 72 h | < 5 µg/mL
Fc1ccccc1NCc1ccc(Oc2ccccn2)cc1 | MTT | 72 h | > 300 µM
N#Cc1c(-c2ccc(Cl)cc2)nc2n(c1=O)NC(c1ccccc1O)N2C(Cc1c[nH]c2ccccc12)C(=O)O (stereo not drawn) | MTT | 72 h | 250 µg/mL
COC(=O)N[C@H](C(=O)N1CCC[C@H]1c1nc(-c2ccc(-c3ccc(-c4c[nH]c([C@@H]5CCCN5C(=O)[C@@H](NC(=O)OC)C(C)C)n4)cc3)cc2)c[nH]1)C(C)C |  |  | 26 µM
O=C(Nc1ccc(Cl)c(C(F)(F)F)c1)c1cc(Cl)ccc1O | MTT | 72 h | 5 µg/mL
CC(C(=O)O)N1c2nc(-c3ccc(Cl)cc3)c(C#N)c(=O)n2NC1(C)c1ccccc1O (stereo not drawn) | MTT | 72 h | 250 µg/mL
COc1cccc(NCc2ccc(Oc3ccccn3)cc2)c1 | MTT | 72 h | > 300 µM
COC(=O)N[C@H](C(=O)N1C[C@@H](N=[N+]=[N-])C[C@H]1c1nc(Br)c(-c2ccc(-c3ccc(-c4[nH]c([C@@H]5C[C@H](N=[N+]=[N-])CN5C(=O)[C@@H](NC(=O)OC)C(C)C)nc4Br)cc3)cc2)[nH]1)C(C)C |  |  | > 100 µM
Brc1ccc(NCc2ccc(Oc3ccccn3)cc2)cc1 | MTT | 72 h | > 300 µM
CN(C)N1C(=O)c2ccccc2C1CB1OC(C)(C)C(C)(C)O1 (stereo not drawn) |  |  | 204 µM
Clc1ccccc1NCc1ccc(Oc2ccccn2)cc1 | MTT | 72 h | > 300 µM
O=C1C(O)=C([C@H]2CC[C@H](c3ccc(Cl)cc3)CC2)C(=O)c2ccccc21 |  |  | 9.5 µM
O=C(Nc1ccc(Cl)c(C(F)(F)F)c1)c1ccccc1O | MTT | 72 h | < 10 µg/mL
Cc1ccc(NCc2ccc(Oc3ccccn3)cc2)cc1 | MTT | 72 h | > 300 µM
